Assay results as given in ChEMBL document CHEMBL3286351, “Antibacterial evaluation of structurally amphipathic, membrane active small cationic peptidomimetics: synthesized by incorporating 3-amino benzoic acid as peptidomimetic element” (Eur J Med Chem, 2014).
Converted amounts (≈) assume the structure as drawn. Where a SMILES comes first, the peptide text is derived from it. [ ]: non-standard residue; d: D form. 3Abz = Nc1cccc(C(=O)O)c1; Orn = NCCC[CH](N)C(=O)O

How the values were obtained:
[1] = system: Staphylococcus epidermidis; assay: Antibacterial activity against methicillin-resistant Staphylococcus epidermidis ATCC 51625 assessed as growth inhibition after 18 hrs by CLSI microdilution broth assay; format: functional; details: ATCC 51625, 18 h
In short: (§1)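 Modified CLSI broth microdilution in Mueller-Hinton broth. Wells held 90 µL of about 2 × 10^5 CFU/mL inoculum plus 10 µL of serially diluted peptidomimetic, range 0.7-100 µg/mL. Plates were incubated overnight with agitation at 37 °C and absorbance read at 600 nm after 18 h. Controls: inoculum without compound, and uninoculated broth. Run in triplicate.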

[2] = Induction of hemolysis in human RBC assessed as hemoglobin release after 1 hr by microtiter plate reader analysis; format: cell-based, Erythrocyte; details: for HC10: erythrocyte, 1 h; for HC50 at 1 h: red blood cells
In short: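 Freshly isolated human RBCs washed three times in PBS (35 mM phosphate, 150 mM NaCl, pH 7.2) and used as a 4% (v/v) suspension. Mixed 1:1 with twofold serial dilutions of compound, incubated 1 h at 37 °C without agitation, then centrifuged. Supernatant A540 read. PBS defined 0% and 1% Triton X-100 defined 100% lysis; HC50 and HC10 derived.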

[3] = Selectivity ratio of HC50 for hemolysis in human RBC to MIC for Staphylococcus aureus
[4] = system: HaCaT; assay: Cytotoxicity against human HaCaT cells assessed as decrease in cell viability after 24 hrs by MTT assay; format: cell-based
In short: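 HaCaT keratinocytes grown as a monolayer in DMEM with 10% FBS and penicillin/streptomycin, 37 °C, 5% CO2. Seeded 24 h, then exposed to compound for 24 h. MTT (5 mg/mL stock in PBS) added for 4 h; formazan dissolved in isopropanol and read at 570 nm. Growth inhibition calculated relative to medium-only controls. Two independent experiments in triplicate.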

[5] = system: HaCaT; assay: Cytotoxicity against human HaCaT cells at 100 to 500 ug/ml after 24 hrs by LDH release assay; format: cell-based
In short: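 HaCaT cells (DMEM with 10% FBS, 37 °C, 5% CO2) seeded for 24 h, then treated with varying concentrations for 24 h. LDH measured at 490 nm in both supernatant and trypsinized cell lysate with a non-radioactive kit. % release = supernatant/(supernatant + lysate) × 100. Two independent experiments in triplicate.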

[6] = (§2) Stability in human plasma assessed as compound degradation after 24 hrs by RP-HPLC analysis; format: ADME, cell-free; details: read-out: Drug degradation
In short: (§3)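 Compound (1 mg/mL stock in water; 50 µL) added to 1 mL fresh heparinized human plasma and held at 37 °C. Samples taken at 30 min, 1, 2, 6, 12 and 24 h. Proteins precipitated with 95% ethanol, cooled at 4 °C for 15 min and centrifuged at 18,000 g. Supernatant analyzed by RP-HPLC with UV detection at 280 nm.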

[7] = Stability in human plasma assessed as compound degradation after 30 mins by RP-HPLC analysis; format: ADME, cell-free; details: read-out: Drug degradation; in short: as §3
[8] = system: Plasma; assay: Stability in human plasma assessed as compound degradation after 12 hrs by RP-HPLC analysis; format: ADME, cell-free; in short: as §3
[9] = system: trypsin; assay: Proteolytic stability assessed as trypsin (unknown origin)-mediated compound degradation by measuring compound remaining after 4 days by RP-HPLC analysis; format: ADME; details: human, trypsin; read-out: Stability
In short: (§4)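 Compound at 1 mg/mL in 0.1 M NH4HCO3 (pH 8.2) combined with trypsin or α-chymotrypsin solution (1 mg enzyme per 50 mL of the same buffer) at 37 °C. Aliquots taken over time and quenched with 10% formic acid. Remaining compound quantified by C18 RP-HPLC. An enzyme-free control was run for each test.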

[10] = system: alpha chymotrypsin; assay: Proteolytic stability assessed as alpha chymotrypsin (unknown origin)-mediated compound degradation by measuring compound remaining after 4 days by RP-HPLC analysis; format: ADME; details: human, read-out: Stability; in short: as §4
[11] = Retention time of the compound by HPLC analysis; format: physicochemical
In short: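 Analytical RP-HPLC on a C18 column (5 µm, 4.6 × 250 mm) at room temperature. Run a linear gradient of 0.5-60% acetonitrile containing 0.05% TFA against water containing 0.05% TFA at 0.5 mL/min.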

[12] = system: Escherichia coli; assay: Antibacterial activity against Escherichia coli MTCC 723 assessed as growth inhibition after 18 hrs by CLSI microdilution broth assay; format: functional; details: MTCC 723, 18 h
[13] = system: Pseudomonas aeruginosa; assay: Antibacterial activity against Pseudomonas aeruginosa MTCC 2295 assessed as growth inhibition after 18 hrs by CLSI microdilution broth assay; format: functional; details: MTCC 2295, 18 h
[14] = system: Staphylococcus aureus; assay: Antibacterial activity against Staphylococcus aureus MTCC 3160 assessed as growth inhibition after 18 hrs by CLSI microdilution broth assay; format: functional; details: MTCC 3160, 18 h
[15] = system: Bacillus subtilis; assay: Antibacterial activity against Bacillus subtilis MTCC 2763 assessed as growth inhibition after 18 hrs by CLSI microdilution broth assay; format: functional; details: MTCC 2763, 18 h
[16] = system: Staphylococcus aureus; assay: Antibacterial activity against methicillin-resistant Staphylococcus aureus ATCC BAA-1720 assessed as growth inhibition after 18 hrs by CLSI microdilution broth assay; format: functional; details: ATCC BAA-1720, 18 h; in short: as §1
[17] = system: Plasma; assay: as §2; format: ADME, cell-free; details: 24 h; in short: as §3

SMILES	MIC [1]	HC10 [2]	HC50 at 1 h [2]	Selectivity ratio [3]	Activity [4]	Activity [5]	metabolised at 24 h [6]	metabolised at 0.5 h [7]	Stability [8]	remaining at 96 h [9]	remaining at 96 h [10]	Retention_time [11]	MIC [12]	MIC [13]	MIC [14]	MIC [15]	MIC [16]	Stability [17]
N=C(N)NCCCC(NC(=O)C(Cc1c[nH]c2ccccc12)NC(=O)C(Cc1c[nH]c2ccccc12)NC(=O)C(CCCNC(=N)N)NC(=O)C(N)Cc1c[nH]c2ccccc12)C(N)=O (stereo not drawn) (H-WRWWR-NH2; configuration not given here)	20 µg/mL (≈ 22.5 µM)	60 µg/mL	200 µg/mL	13.3	Dose-dependent effect	Toxic	18%	5.31%	Stable	21%	44%	30.604 min	40 µg/mL (≈ 45 µM)	70 µg/mL (≈ 78.8 µM)	15 µg/mL (≈ 16.9 µM)	50 µg/mL (≈ 56.3 µM)	17.5 µg/mL (≈ 19.7 µM)	–
NCCCC(NC(=O)C(Cc1c[nH]c2ccccc12)NC(=O)C(Cc1c[nH]c2ccccc12)NC(=O)C(CCCN)NC(=O)C(N)Cc1c[nH]c2ccccc12)C(N)=O (stereo not drawn) (H-W[Orn]WW[Orn]-NH2; configuration not given here)	70 µg/mL (≈ 87.1 µM)	65 µg/mL	225 µg/mL	4.5	Dose-dependent effect	Toxic	–	4.72%	–	82%	44%	28.309 min	70 µg/mL (≈ 87.1 µM)	150 µg/mL (≈ 187 µM)	50 µg/mL (≈ 62.2 µM)	120 µg/mL (≈ 149 µM)	50 µg/mL (≈ 62.2 µM)	Stable
NCCCC(N)C(=O)NC(Cc1c[nH]c2ccccc12)C(=O)Nc1cccc(C(=O)NC(Cc2c[nH]c3ccccc23)C(=O)NC(CCCN)C(N)=O)c1 (stereo not drawn) (H-[Orn]W[3Abz]W[Orn]-NH2; configuration not given here)	15 µg/mL (≈ 20.4 µM)	190 µg/mL	> 500 µg/mL	> 28.6	–	–	–	–	–	–	–	24.231 min	50 µg/mL (≈ 67.9 µM)	40 µg/mL (≈ 54.3 µM)	17.5 µg/mL (≈ 23.7 µM)	50 µg/mL (≈ 67.9 µM)	20 µg/mL (≈ 27.1 µM)	–
NCCCC(N)C(=O)NC(CCCN)C(=O)NC(Cc1c[nH]c2ccccc12)C(=O)NC(Cc1c[nH]c2ccccc12)C(=O)NC(CCCN)C(N)=O (stereo not drawn) (H-[Orn][Orn]WW[Orn]-NH2; configuration not given here)	100 µg/mL (≈ 137 µM)	100 µg/mL	310 µg/mL	4.42	–	–	–	–	–	–	–	26.672 min	120 µg/mL (≈ 164 µM)	150 µg/mL (≈ 205 µM)	70 µg/mL (≈ 95.6 µM)	100 µg/mL (≈ 137 µM)	100 µg/mL (≈ 137 µM)	–
NCCCC(N)C(=O)NC(CCCN)C(=O)NC(Cc1c[nH]c2ccccc12)C(=O)Nc1cccc(C(=O)NC(Cc2c[nH]c3ccccc23)C(=O)NC(CCCN)C(N)=O)c1 (stereo not drawn) (H-[Orn][Orn]W[3Abz]W[Orn]-NH2; configuration not given here)	12.5 µg/mL (≈ 14.7 µM)	120 µg/mL	450 µg/mL	60	–	–	–	–	–	–	–	24.231 min	40 µg/mL (≈ 47 µM)	50 µg/mL (≈ 58.8 µM)	7.5 µg/mL (≈ 8.81 µM)	40 µg/mL (≈ 47 µM)	10.2 µg/mL (≈ 12 µM)	–
